In test [1] the test system is Pancreatic islet. Nature of the test: Cytoprotective activity in human pancreatic islet cells assessed as inhibition of IFN-gamma/TNFalpha/IL1beta-induced cell death at 100 nM after 24 hrs by MTT assay relative to control. The class given is functional. Summed up:
(§1)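 Human donor islets (purity >70%, 25/well) serum-starved 24 h, then 24 h serum-free with peptide (1–100 nM), alone or with IFN-γ 100 ng/mL, TNF-α 200 ng/mL, IL-1β 10 ng/mL. MTT 1 mg/mL ~1 h, DMSO, A570. Percent of serum-free or cytokine control. ≥3 experiments in quadruplicate.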
(Tetrazolium assays rely on reduction of a dye to a coloured formazan, in cell work by metabolically active cells.)

Test [2] concerns HIT-T15. Nature of the test: Antiapoptotic activity in hamster HIT-T15 cells assessed as reduction in IFN-gamma/TNFalpha/IL1beta-induced apoptosis at 1 nM after 24 hrs by Hoechst staining relative to control. The class given is functional, cell-based. The note with it: Mesocricetus auratus. The procedure, abridged:
(§2)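 HIT-T15 cells serum-starved 24 h, then 24 h in serum-free medium with IFN-γ 100 ng/mL, TNF-α 200 ng/mL, IL-1β 10 ng/mL plus peptide. Cells pooled with floating cells, formaldehyde-fixed, ethanol-stored, stained with 10 μg/mL Hoechst 33258. Condensed/fragmented nuclei counted, 500 nuclei in duplicate, n = 3. Reported as percent apoptotic cells.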

Test [3] deals with HIT-T15. Nature of the test: Antiapoptotic activity in hamster HIT-T15 cells assessed as reduction in IFN-gamma/TNFalpha/IL1beta-induced apoptosis at 10 nM after 24 hrs by Hoechst staining relative to control. The note with it: Mesocricetus auratus. The class given is functional, cell-based. Summed up: as §2
The subject of test [4] is HIT-T15. Nature of the test: Antiapoptotic activity in hamster HIT-T15 cells assessed as reduction in IFN-gamma/TNFalpha/IL1beta-induced apoptosis at 100 nM after 24 hrs by Hoechst staining relative to control. The class given is functional, cell-based. The note with it: Mesocricetus auratus. Summed up:
as §2

In test [5] the test system is Pancreatic islet. Nature of the test: Cytoprotective activity in human pancreatic islet cells assessed as inhibition of serum starvation-induced cell death at 10 to 100 nM after 72 hrs by MTT assay relative to control. The class given is functional. Summed up:
(§3)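 Human donor islets (>70% purity, 25/well) held 72 h in serum-free medium with peptide, alone or with IFN-γ/TNF-α/IL-1β at 5 ng/mL each. Viability by MTT (1 mg/mL ~1 h, DMSO, 570 nm). Mean ± SE of ≥3 experiments in quadruplicate.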

Test [6] has as its system Pancreatic islet. Nature of the test: Cytoprotective activity in human pancreatic islet cells assessed as inhibition of IFN-gamma/TNFalpha/IL1beta-induced cell death at 10 to 100 nM after 72 hrs by MTT assay relative to control. The class given is functional. The procedure, abridged: as §3
Test [7] relates to HIT-T15. Nature of the test: Cytoprotective activity in hamster HIT-T15 cells assessed as inhibition of serum starvation-induced cell death after 24 hrs by MTT assay relative to control. The note with it: Mesocricetus auratus. The class given is functional, cell-based. Summed up: (§4)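 Viability by MTT in HIT-T15 cells seeded at 5×10^3/well, serum-starved 24 h, then 24 h more in serum-free medium with peptide (1–100 nM). MTT 1 mg/mL ~1 h, DMSO solubilization, absorbance 570 nm. Expressed as percent of serum-free control. Mean ± SE, ≥3 experiments in quadruplicate.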

Test [8] concerns HIT-T15. Nature of the test: Cytoprotective activity in hamster HIT-T15 cells assessed as inhibition of IFN-gamma/TNFalpha/IL1beta-induced cell death after 24 hrs by MTT assay relative to control. The class given is functional, cell-based. The note with it: Mesocricetus auratus. Summed up: (§5)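 HIT-T15 cells (5×10^3/well) serum-starved 24 h, then 24 h serum-free with IFN-γ 100 ng/mL, TNF-α 200 ng/mL, IL-1β 10 ng/mL plus peptide (1–100 nM). MTT 1 mg/mL ~1 h, formazan dissolved in DMSO, A570. Reported as percent of cytokine control. Mean ± SE of ≥3 experiments in quadruplicate.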

The test system of test [9] is Rattus norvegicus. Nature of the test: Antidiabetic activity in neonatal Sprague-Dawley rat assessed as inhibition of STZ-induced mortality at 30 nmol/kg, sc administered on day 2 post STZ-challenge measured on day 9 (reference value: 52%). The class given is functional. Set-up: scale not given: the % may be the effect or the level left.
Test [10] relates to Rattus norvegicus. Nature of the test: Antidiabetic activity in neonatal Sprague-Dawley rat assessed as decrease in STZ-induced plasma glucose level at 30 nmol/kg, sc administered from day 2 to day 9 post STZ-challenge measured after 70 days by colorimetry relative to control. The class given is functional, organism-based. Summed up: (§6)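 Neonatal rats given STZ 100 mg/kg ip in citrate buffer (pH 4.5) on day 1 of birth, then peptide 30 or 100 nmol/kg sc twice daily, days 2–8. Controls received citrate buffer. Killed at day 70. Glucose measured colorimetrically in nonfasted plasma. Plasma and pancreatic (80 mg) insulin measured by RIA. n = 11–21 per group.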

Test [11] has as its system Rattus norvegicus. Nature of the test: Antidiabetic activity in neonatal Sprague-Dawley rat assessed as inhibition of STZ-induced decrease in plasma insulin level at 30 nmol/kg, sc administered from day 2 to day 9 post STZ-challenge measured after 70 days by RIA relative to control. The class given is functional, organism-based. The procedure, abridged: as §6
The test system of test [12] is Rattus norvegicus. Nature of the test: Antidiabetic activity in neonatal Sprague-Dawley rat assessed as inhibition of STZ-induced decrease in pancreatic insulin level at 30 nmol/kg, […] measured after 70 days by RIA relative to control. The class given is functional, organism-based.
In test [13] the test system is EPC. Nature of the test: Cytoprotective activity in human EPC assessed as decrease in H2O2-induced ROS production after 2 hrs by DCF-DA flow cytometry assay. The class given is functional. The procedure, abridged:
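Human EPCs from peripheral blood mononuclear cells, cultured 21 days on collagen I in EGM-2. ROS measured by flow cytometry using DCF-DA (0.5 μM final) after 2 h of treatment. H₂O₂ 150 μM as positive control.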
In general terms: A flow cytometer gives signals particle by particle.

Test [14] has as its system EPC. Nature of the test: Cytoprotective activity in human EPC assessed as decrease in H2O2-induced senescence associated beta-galactosidase positive cells at 1 uM after 24 hrs. The class given is functional. Summed up: (§7)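 EPCs given test peptides (1 μM or 10 μM) with or without H₂O₂ for 24 h. Cells then fixed in 2% paraformaldehyde for 3 min and stained 24 h at 37 °C with X-gal solution. SA-β-gal-positive cells counted out of 100 at 20× by three investigators.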

In test [15] the test system is HIT-T15. Nature of the test: Cytoprotective activity in hamster HIT-T15 cells assessed as inhibition of serum starvation-induced cell death at 1 to 100 nM after 24 hrs by MTT assay relative to control. The class given is functional, cell-based. The note with it: Mesocricetus auratus. The procedure, abridged: as §4
Test [16] has as its system HIT-T15. Nature of the test: Cytoprotective activity in hamster HIT-T15 cells assessed as inhibition of IFN-gamma/TNFalpha/IL1beta-induced cell death at 1 to 100 nM after 24 hrs by MTT assay relative to control. The class given is functional, cell-based. The following applies: Mesocricetus auratus. The procedure, abridged:
as §5

The test system of test [17] is Pancreatic islet. Nature of the test: Cytoprotective activity in human pancreatic islet cells assessed as inhibition of serum starvation-induced cell death at 1 nM after 24 hrs by MTT assay relative to control. The class given is functional. Summed up:
as §1

Test [18] concerns Pancreatic islet. Nature of the test: Cytoprotective activity in human pancreatic islet cells assessed as inhibition of serum starvation-induced cell death at 10 nM after 24 hrs by MTT assay relative to control. The class given is functional. The procedure, abridged:
as §1

Test [19] has as its system Pancreatic islet. Nature of the test: Cytoprotective activity in human pancreatic islet cells assessed as inhibition of serum starvation-induced cell death at 100 nM after 24 hrs by MTT assay relative to control. The class given is functional. Summed up:
as §1

The subject of test [20] is Pancreatic islet. Nature of the test: Cytoprotective activity in human pancreatic islet cells assessed as inhibition of IFN-gamma/TNFalpha/IL1beta-induced cell death at 1 nM after 24 hrs by MTT assay relative to control. The class given is functional. The procedure, abridged:
as §1

Test [21] has as its system Pancreatic islet. Nature of the test: Cytoprotective activity in human pancreatic islet cells assessed as inhibition of IFN-gamma/TNFalpha/IL1beta-induced cell death at 10 nM after 24 hrs by MTT assay relative to control. The class given is functional. The procedure, abridged:
as §1

Test [22] deals with Rattus norvegicus. Nature of the test: Antidiabetic activity in neonatal Sprague-Dawley rat assessed as inhibition of STZ-induced mortality at 100 nmol/kg, sc administered on day 2 post STZ-challenge measured on day 9 (reference value: 52%). The class given is functional. Further details: scale not given: the % may be the effect or the level left.
In test [23] the test system is Rattus norvegicus. Nature of the test: Antidiabetic activity in neonatal Sprague-Dawley rat assessed as decrease in STZ-induced plasma glucose level at 100 nmol/kg, sc administered from day 2 to day 9 post STZ-challenge measured after 70 days by colorimetry by relative to control. The class given is functional, organism-based. The procedure, abridged:
as §6

The subject of test [24] is Rattus norvegicus. Nature of the test: Antidiabetic activity in neonatal Sprague-Dawley rat assessed as inhibition of STZ-induced decrease in plasma insulin level at 100 nmol/kg, […] post STZ-challenge measured after 70 days by RIA by relative to control. The class given is functional, organism-based.
The subject of test [25] is Rattus norvegicus. Nature of the test: Antidiabetic activity in neonatal Sprague-Dawley rat assessed as inhibition of STZ-induced decrease in pancreatic insulin level at 100 nmol/kg, sc administered from day 2 to day 9 post STZ-challenge measured after 70 days by RIA by relative to control. The class given is functional, organism-based. Summed up:
as §6

Test [26] deals with Ras-related C3 botulinum toxin substrate 1 (Homo sapiens) (UniProt P63000). Nature of the test: Inhibition of Rac1 activation.
For test [27], the system named is EPC. Nature of the test: Cytoprotective activity in human EPC assessed as decrease in H2O2-induced senescence associated beta-galactosidase positive cells at 10 uM after 24 hrs. The class given is functional. Summed up:
as §7

Each structure is given as a SMILES string. The source made the active and inactive calls. The rule behind the calls is not given here.

The values that follow come from ChEMBL document CHEMBL2029233, “Des-acyl ghrelin fragments and analogues promote survival of pancreatic β-cells and human pancreatic islets and prevent diabetes in streptozotocin-treated rats” (2012).

In the case of `CC(C)C[C@H](NC(=O)[C@H](CCCCN)NC(=O)[C@H](C)NC(=O)[C@@H]1CCCN1C(=O)[C@@H]1CCCN1C(=O)[C@H](CCCCN)NC(=O)[C@H](CCCCN)NC(=O)[C@H](CO)NC(=O)[C@H](CCC(=O)O)NC(=O)[C@H](CCCCN)NC(=O)[C@H](CCCNC(=N)N)NC(=O)[C@H](CCC(N)=O)NC(=O)[C@H](CCC(N)=O)NC(=O)[C@@H](NC(=O)[C@H](CCCNC(=N)N)NC(=O)[C@H](CCC(N)=O)NC(=O)[C@H](Cc1cnc[nH]1)NC(=O)[C@H](CCC(=O)O)NC(=O)[C@@H]1CCCN1C(=O)[C@H](CO)NC(=O)[C@H](CC(C)C)NC(=O)[C@H](Cc1ccccc1)NC(=O)[C@H](CO)NC(=O)[C@H](CO)NC(=O)CN)C(C)C)C(=O)N[C@@H](CCC(N)=O)C(=O)N1CCC[C@H]1C(=O)N[C@@H](CCCNC(=N)N)C(=O)O`, the outcome in the test with Pancreatic islet [1], in the test with HIT-T15 [2], with HIT-T15 [3], in the test on HIT-T15 [4], with Pancreatic islet [5] and in the test on Pancreatic islet [6] was Active. Further, the outcome with Rattus norvegicus [10], with Rattus norvegicus [11], in the test with Rattus norvegicus [12], in the test with EPC [13], in the test on EPC [14] and in the test on HIT-T15 [15] was Active. Further, the result in the test with HIT-T15 [16], in the test on Pancreatic islet [18], in the test on Pancreatic islet [19], with Pancreatic islet [20] and with Pancreatic islet [21] was Active. Moreover, the Activity entry in the test on HIT-T15 [7] is “Dose-dependent effect”; in the test with HIT-T15 [8], “Dose-dependent effect”; in the test with Rattus norvegicus [9] it was 72%. Moreover, the result in the test with Pancreatic islet [17] was inactive.

For the compound `CC(C)[C@H](NC(=O)[C@H](CCCNC(=N)N)NC(=O)[C@H](CCC(N)=O)NC(=O)[C@H](Cc1cnc[nH]1)NC(=O)[C@H](CCC(=O)O)NC(=O)[C@@H]1CCCN1C(=O)[C@@H](N)CO)C(=O)N[C@@H](CCC(N)=O)C(N)=O`, the result with HIT-T15 [2], with HIT-T15 [3], with HIT-T15 [4], with Pancreatic islet [5], in the test on Pancreatic islet [6] and in the test with Rattus norvegicus [10] was Active. Further, the result in the test with Rattus norvegicus [23], with Rattus norvegicus [11], with Rattus norvegicus [24], in the test on Rattus norvegicus [12], in the test on Rattus norvegicus [25] and in the test on EPC [13] was Active. The outcome with EPC [27], with HIT-T15 [15] and in the test on HIT-T15 [16] was Active. For the same compound, the Activity entry in the test on HIT-T15 [7] is “Dose-dependent effect”; in the test on HIT-T15 [8], “Dose-dependent effect”; with Rattus norvegicus [9], 71%; in the test on Rattus norvegicus [22], 89%. Also, the inhibition entry in test [26] was “Active”.
